In ChEMBL document CHEMBL3862036, “Biphenyl Pyridazinone Derivatives as Inhaled PDE4 Inhibitors: Structural Biology and Structure-Activity Relationships” (J Med Chem, 2016):

What was measured:
[1] = Pro-inflammatory activity in Sprague-Dawley rat assessed as induction of neutrophilia at 1000 ug/kg, it administered as dry powder with lactose carrier through Penn-Century insufflator; conditions: in vivo, inhaled_or_intranasal, 1 mg/kg
Adenosine receptor A2b = target: T1, Adenosine receptor A2b (Homo sapiens, UniProt P29275); assay: Antagonist activity at adenosine A2b receptor (unknown origin)
T1 sequence (P29275 whole entry): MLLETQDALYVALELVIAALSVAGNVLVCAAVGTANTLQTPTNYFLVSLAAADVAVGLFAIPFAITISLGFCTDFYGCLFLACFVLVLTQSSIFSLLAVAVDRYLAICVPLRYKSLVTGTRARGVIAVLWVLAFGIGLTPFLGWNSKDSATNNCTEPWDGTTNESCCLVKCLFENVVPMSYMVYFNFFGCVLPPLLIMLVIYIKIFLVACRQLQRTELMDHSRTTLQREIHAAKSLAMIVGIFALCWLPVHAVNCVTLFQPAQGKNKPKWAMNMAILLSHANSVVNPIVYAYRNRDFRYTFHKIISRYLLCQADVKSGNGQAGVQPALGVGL

Rattus norvegicus [2] = assay: Anti-inflammatory activity in Sprague-Dawley rat assessed as inhibition of LPS-induced neutrophilia at 100 ug/kg, it administered as dry powder with lactose carrier through Penn-Century insufflator dosed 1 hrs before LPS challenge and measured 5 hrs post dose; format: functional
Procedure, shortened: (§1)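 Compounds were micronized, comixed with lactose, and 5 mg of the mixture was insufflated intratracheally into isoflurane-anesthetized fasted male Sprague-Dawley rats (230–280 g). LPS aerosol (30 mL of a 1:100 PBS dilution of 100 mg/10 mL stock) was nebulized for 40 min at 1 or 18 h post-dose. BAL was taken 4 h later and neutrophils counted by flow cytometry. Controls: lactose alone, lactose+LPS, fluticasone (10% in lactose).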

Rattus norvegicus [3] = assay: Anti-inflammatory activity in Sprague-Dawley rat assessed as inhibition of LPS-induced neutrophilia at 10 to 1000 ug/kg, it administered as suspension with Penn-Century micro-sprayer aerosolizer dosed 18 hrs before LPS challenge and measured 22 hrs post dose; format: functional; conditions: inhaled or nasal
Procedure, shortened: (§2)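 Suspensions in PBS/0.2% Tween 80 were homogenized, with lower doses made by 1:10 dilutions. 0.2 mL was given intratracheally by MicroSprayer to isoflurane-anesthetized fasted male Sprague-Dawley rats (230–280 g). At 1 or 18 h, rats received nebulized LPS (30 mL of a 1:100 PBS dilution of 100 mg/10 mL stock) over 40 min. Four hours later, BAL neutrophils were counted by flow cytometry.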

Adenosine receptor A2a = Adenosine receptor A2a (Homo sapiens, UniProt P29274); assay: Antagonist activity at adenosine A2a receptor (unknown origin)
Adenosine receptor A2a, sequence (P29274 whole entry): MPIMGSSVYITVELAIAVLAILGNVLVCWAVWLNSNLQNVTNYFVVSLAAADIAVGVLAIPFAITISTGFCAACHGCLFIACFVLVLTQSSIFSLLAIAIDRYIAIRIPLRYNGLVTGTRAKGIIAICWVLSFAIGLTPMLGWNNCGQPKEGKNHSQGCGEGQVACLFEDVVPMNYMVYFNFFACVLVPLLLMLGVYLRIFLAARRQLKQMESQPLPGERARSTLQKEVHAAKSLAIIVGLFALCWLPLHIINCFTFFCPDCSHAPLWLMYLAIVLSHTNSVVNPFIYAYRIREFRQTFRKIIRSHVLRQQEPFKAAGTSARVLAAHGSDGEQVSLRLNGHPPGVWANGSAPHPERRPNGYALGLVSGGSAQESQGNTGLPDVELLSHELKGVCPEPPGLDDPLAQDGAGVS

[4] = Inhibition of PDE4 in PBMC (unknown origin) assessed as reduction in LPS-induced TNFalpha production incubated for 24 hrs by ELISA; conditions: Homo sapiens
[5] = Inhibition of PDE4 in human whole blood assessed as reduction in LPS-induced TNFalpha production incubated for 24 hrs by ELISA; format: tissue-based
Procedure, shortened: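 Human whole blood was preincubated with LPS (final 1 μg/mL) for 10 min at 37 °C with rocking. 200 μL was added to wells holding increasing inhibitor concentrations in 100% DMSO. Plates were incubated 24 h at 37 °C under agitation, then placed on ice, diluted with PBS and centrifuged at 800g, 4 °C, for 15 min before TNF-α measurement.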

Adenosine receptor A1 = target: T2, Adenosine receptor A1 (Homo sapiens, UniProt P30542); assay: Antagonist activity at adenosine A1 receptor (unknown origin)
T2 sequence (P30542 whole entry): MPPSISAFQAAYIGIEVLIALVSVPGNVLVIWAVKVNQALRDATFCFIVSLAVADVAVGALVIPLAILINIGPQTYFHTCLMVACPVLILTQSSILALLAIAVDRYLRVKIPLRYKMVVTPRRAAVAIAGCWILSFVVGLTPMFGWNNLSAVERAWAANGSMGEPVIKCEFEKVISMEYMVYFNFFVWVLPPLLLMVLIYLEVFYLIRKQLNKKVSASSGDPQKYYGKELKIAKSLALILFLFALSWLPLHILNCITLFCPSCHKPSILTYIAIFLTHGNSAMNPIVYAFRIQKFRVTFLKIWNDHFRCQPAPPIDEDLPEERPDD

Rattus norvegicus [6] = assay: Anti-inflammatory activity in Sprague-Dawley rat assessed as inhibition of LPS-induced neutrophilia at 100 ug/kg, it administered as suspension with Penn-Century micro-sprayer aerosolizer dosed 1 hrs before LPS challenge and measured 5 hrs post dose; format: functional; conditions: inhaled or nasal; procedure, shortened: as §2
[7] = Basicity constant, pKB of the compound; format: physicochemical
Rattus norvegicus [8] = assay: Anti-inflammatory activity in Sprague-Dawley rat assessed as inhibition of LPS-induced neutrophilia at 300 ug/kg, it administered as suspension with Penn-Century micro-sprayer aerosolizer dosed 18 hrs before LPS challenge and measured 22 hrs post dose; format: functional; conditions: inhaled or nasal; procedure, shortened: as §2
Rattus norvegicus [9] = assay: Anti-inflammatory activity in Sprague-Dawley rat assessed as inhibition of LPS-induced neutrophilia at 30 ug/kg, it administered as suspension with Penn-Century micro-sprayer aerosolizer dosed 18 hrs before LPS challenge and measured 22 hrs post dose; format: functional; conditions: inhaled or nasal; procedure, shortened: as §2
Rattus norvegicus [10] = assay: Anti-inflammatory activity in Sprague-Dawley rat assessed as inhibition of LPS-induced neutrophilia at 10 to 1000 ug/kg, it administered as suspension with Penn-Century micro-sprayer aerosolizer dosed 1 hrs before LPS challenge and measured 5 hrs post dose; format: functional; conditions: inhaled or nasal; procedure, shortened: as §2
Rattus norvegicus [11] = assay: Anti-inflammatory activity in Sprague-Dawley rat assessed as inhibition of LPS-induced neutrophilia at 100 ug/kg, it administered as suspension with Penn-Century micro-sprayer aerosolizer dosed 18 hrs before LPS challenge and measured 22 hrs post dose; format: functional; conditions: inhaled or nasal; procedure, shortened: as §2
Rattus norvegicus [12] = assay: Anti-inflammatory activity in Sprague-Dawley rat assessed as inhibition of LPS-induced neutrophilia at 1000 ug/kg, it administered as suspension with Penn-Century micro-sprayer aerosolizer dosed 1 hrs before LPS challenge and measured 5 hrs post dose; format: functional; conditions: inhaled or nasal; procedure, shortened: as §2
Rattus norvegicus [13] = assay: Anti-inflammatory activity in Sprague-Dawley rat assessed as inhibition of LPS-induced neutrophilia at 10 to 1000 ug/kg, it administered as dry powder with lactose carrier through Penn-Century insufflator dosed 1 hrs before LPS challenge and measured 5 hrs post dose; format: functional; procedure, shortened: as §1
Rattus norvegicus [14] = assay: Anti-inflammatory activity in Sprague-Dawley rat assessed as inhibition of LPS-induced neutrophilia at 1000 ug/kg, it administered as dry powder with lactose carrier through Penn-Century insufflator dosed 18 hrs before LPS challenge and measured 22 hrs post dose; format: functional; procedure, shortened: as §1
Rattus norvegicus [15] = assay: Anti-inflammatory activity in Sprague-Dawley rat assessed as inhibition of LPS-induced neutrophilia at 1000 ug/kg, it administered as suspension with Penn-Century micro-sprayer aerosolizer dosed 18 hrs before LPS challenge and measured 22 hrs post dose; format: functional; conditions: inhaled or nasal; procedure, shortened: as §2
[16] = Drug metabolism in human liver S9 fraction assessed as glucuronidation in presence of PAPS and UDPGA incubated for 20 mins; format: ADME, subcellular; conditions: read-out: Drug metabolism
[17] = Drug metabolism in human liver S9 fraction assessed as sulfonation in presence of PAPS and UDPGA incubated for 20 mins; format: ADME, subcellular; conditions: read-out: Drug metabolism

Row | SMILES | fold change (FC) [1] | IC50 (Adenosine receptor A2b) | inhibition in vivo at 0.1 mg/kg (Rattus norvegicus [2]) | ED50 (Rattus norvegicus [3]) | IC50 (Adenosine receptor A2a) | IC50 [4] | IC50 [5] | IC50 (Adenosine receptor A1) | inhibition in vivo at 0.1 mg/kg (Rattus norvegicus [6]) | pKb [7] | inhibition in vivo at 0.3 mg/kg (Rattus norvegicus [8]) | inhibition in vivo at 0.03 mg/kg (Rattus norvegicus [9]) | ED50 (Rattus norvegicus [10]) | inhibition in vivo at 0.1 mg/kg (Rattus norvegicus [11]) | inhibition in vivo at 1 mg/kg (Rattus norvegicus [12]) | ED50 (Rattus norvegicus [13]) | inhibition in vivo at 1 mg/kg (Rattus norvegicus [14]) | inhibition in vivo at 1 mg/kg (Rattus norvegicus [15]) | metabolised at 20 min [16] | metabolised at 20 min [17]
1 | CCn1nc(-c2cccc(-c3ccc(CC(=O)NCCCCCCCN(C)CCO)cc3)c2)cc(NC(=O)Nc2c(Cl)cncc2Cl)c1=O | 1.9 | 94 nM | 23% | 0.091 mg/kg | 86 nM | 0.57 nM | 323 nM | 61 nM | 69% | – | – | – | – | – | – | – | – | – | – | –
2 | CCn1nc(-c2cccc(-c3cccc(C(=O)NCCN4CCOCC4)c3)c2)cc(NC(=O)Nc2c(Cl)cncc2Cl)c1=O | 1.1 | 145 nM | – | – | 33 nM | 0.07 nM | 59 nM | 15 nM | 52% | 8.3 | – | – | – | – | – | – | – | – | – | –
3 | CCNC(=O)c1cc(C(=O)NCCCN(C)C)cc(-c2cccc(-c3cc(NC(=O)Nc4c(Cl)cncc4Cl)c(=O)n(CC)n3)c2)c1 | – | 368 nM | – | – | > 1000 nM | 0.36 nM | – | 537 nM | – | – | 60% | 58% | 0.018 mg/kg | 48% | – | – | – | – | – | –
4 | CCn1nc(-c2cccc(-c3ccc(C(=O)O)cc3)c2)cc(NC(=O)Nc2c(Cl)cncc2Cl)c1=O | – | – | – | – | – | 0.55 nM | 373 nM | – | 50% | – | – | – | – | – | 59% | 0.015 mg/kg | 8% | 25% | 0% | –
5 | CCn1nc(-c2cccc(-c3cncc(O)c3)c2)cc(NC(=O)Nc2c(Cl)cncc2Cl)c1=O | – | 111 nM | – | – | 333 nM | 0.29 nM | 64 nM | 11 nM | – | – | – | – | – | – | 58% | – | – | 23% | 36% | 16%
6 | CCn1nc(-c2cccc(-c3ccc(O)c(F)c3)c2)cc(NC(=O)Nc2c(Cl)cncc2Cl)c1=O | – | – | – | – | – | 2.4 nM | 93 nM | – | – | – | – | – | 0.342 mg/kg | – | – | – | – | – | 6% | 3%
